Source: publication PMC11246720 (Journal of the American Chemical Society, 2023)
Substitutions are numbered along the chain they refer to.

Assays:
MAGE-A4 [1] = target: T1, MAGE-A4 (Homo sapiens, UniProt P43358); assay: MALDI-MS covalent modification of MAGE-A4; type: binding
T1 sequence (P43358 1-317): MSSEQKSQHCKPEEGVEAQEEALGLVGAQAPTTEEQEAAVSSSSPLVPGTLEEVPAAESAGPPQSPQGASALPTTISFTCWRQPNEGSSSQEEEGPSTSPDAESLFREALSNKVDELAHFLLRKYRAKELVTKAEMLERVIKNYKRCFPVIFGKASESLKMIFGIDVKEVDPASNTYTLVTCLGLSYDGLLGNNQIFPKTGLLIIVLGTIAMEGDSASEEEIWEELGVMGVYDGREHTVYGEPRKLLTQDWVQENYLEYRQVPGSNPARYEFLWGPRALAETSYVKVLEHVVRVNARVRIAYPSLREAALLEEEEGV
Procedure, shortened: (§1)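 MAGE-A4 wild type or its C80A mutant was incubated with each peptide, and the intact protein was analysed by MALDI-MS for covalent adducts. L-Ala and D-Ala variants of each peptide, in which the dehydroalanines are replaced, were run in parallel.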

MAGE-A4 C80A [2] = target: T2, MAGE-A4 C80A (Homo sapiens, UniProt P43358, C80A); assay: MALDI-MS covalent modification of MAGE-A4 C80A mutant; type: binding
T2 sequence (P43358 1-317 C80A): T1 sequence (P43358 1-317) with C80A
Procedure, shortened: as §1

MAGE-A4 [3] = target: T1, MAGE-A4; assay: TR-FRET between AF647-MTP-1 and MAGE-A4; type: binding
Procedure, shortened: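 Time-dependent TR-FRET measured displacement of AF647-labelled MTP-1 peptide tracer from MAGE-A4 (and from MAGE-A4 C80A) by covalent peptides. IC50 values were calculated from the resulting TR-FRET curves.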

MAGE-A4 C80A [4] = target: T2, MAGE-A4 C80A; assay: TR-FRET between AF647-MTP-1 and MAGE-A4 C80A; type: binding; settings: TR-FRET vs AF647-MTP-1
MAGE-A4 [5] = target: T1, MAGE-A4; assay: Mass dilution TR-FRET assay for kinetic parameters; type: binding
RAD18-MAGE-A4 complex = target: T3, RAD18-MAGE-A4 complex (Homo sapiens, UniProt P43358); assay: Co-immunoprecipitation of the RAD18-MAGE-A4 complex in cell lysates; settings: 10 μM peptides
T3 sequence (P43358 1-317): T1 sequence (P43358 1-317)
Procedure, shortened: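 Read-out is Western blotting of MAGE-A4 co-immunoprecipitated with RAD18 from cell lysates. Peptides were tested at 10 μM, alongside a peptide included as a negative control.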

## MCP1
MAGE-A4 [1]
  covalent modification of MAGE-A4: modify MAGE-A4
MAGE-A4 C80A [2]
  covalent modification of MAGE-A4 C80A mutant: did not label
MAGE-A4 [3]; after 1 hour
  IC50: 9 nM
MAGE-A4 [3]; time-dependent TR-FRET
  change in potency over time: small yet significant increases in potency over time
MAGE-A4 C80A [4]
  IC50 / activity in the presence of MAGE-A4 C80A: fell in between those of their L- and D-Ala mutants
MAGE-A4 [5]
  Ki: 7.3 ± 1.1 nM
  inactivation efficiency (kinact/KI): 8.17e+06 ± 867000 M⁻¹ s⁻¹
  kinact: 3.4 ± 0.3 min⁻¹
RAD18-MAGE-A4 complex
  disruption of MAGE-A4 pulldown with RAD18: able to disrupt MAGE-A4 pulldown
